Measurements taken from ChEMBL document CHEMBL1649151, “Urinary bactericidal activity of Doripenem versus that of levofloxacin in patients with complicated urinary tract infections or pyelonephritis” (Antimicrob Agents Chemother, 2009).

What was measured:
Escherichia coli [1] = assay: Antimicrobial activity against Escherichia coli 2062717 B-P isolated from patient with pyelonephritis assessed as >3-log reduction in urinary bacterial titer after 12 hrs; type: functional, Urine
In short: (§1)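 Patient urine was collected on day 3 of i.v. therapy (steady state) over 4-h intervals after infusion start, stored at –80°C, and sterile filtered. It was twofold serially diluted (1:0 to 1:131,072) in the patient's own pre-dose drug-free urine, inoculated to 1.0 x 10^6–9.5 x 10^6 CFU/ml, and incubated for 18 h at 37°C. Subcultures were grown on blood agar for 24 h. The UBT is the reciprocal of the highest dilution giving >99.9% kill.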

Escherichia coli [2] = assay: Antimicrobial activity against Escherichia coli 1821385 B-C isolated from patient with pyelonephritis assessed as >3-log reduction in urinary bacterial titer after 12 hrs; type: functional, Urine
In short: (§2)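 Urine was collected on day 3 of i.v. therapy (steady state) over 4-h intervals from infusion start (0–4 to 20–24 h), stored at –80°C and sterile filtered. It was serially diluted twofold (1:0 up to 1:131,072) in the patient's own pre-dose drug-free urine. Microdilution used a final inoculum of 1.0 x 10^6 to 9.5 x 10^6 CFU/ml, incubated 18 h at 37°C in air. 10 µl was subcultured onto 5% blood Columbia agar for 24 h at 37°C. The bactericidal endpoint was >99.9% (>3-log) kill, reported as a reciprocal titer.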

Escherichia coli [3] = assay: Antimicrobial activity against Escherichia coli 1889646 B-F isolated from patient with pyelonephritis assessed as >3-log reduction in urinary bacterial titer after 8 hrs; type: functional, Urine; in short: as §2
Escherichia coli [4] = assay: Antimicrobial activity against Escherichia coli 1889646 B-F isolated from patient with pyelonephritis assessed as >3-log reduction in urinary bacterial titer after 12 hrs; type: functional, Urine; in short: as §2
Escherichia coli [5] = assay: Antimicrobial activity against Escherichia coli 2297257 B-W isolated from patient with pyelonephritis assessed as >3-log reduction in urinary bacterial titer after 20 hrs; type: functional, Urine
Escherichia coli [6] = assay: Antimicrobial activity against Escherichia coli 1949825 B-K isolated from patient with pyelonephritis assessed as >3-log reduction in urinary bacterial titer after 4 hrs; type: functional, Urine; in short: as §1
Escherichia coli [7] = assay: Antimicrobial activity against Escherichia coli 2062717 B-P isolated from patient with pyelonephritis assessed as >3-log reduction in urinary bacterial titer after 4 hrs; type: functional, Urine
Escherichia coli [8] = assay: Antimicrobial activity against Escherichia coli 1949826 B-L isolated from patient with pyelonephritis assessed as >3-log reduction in urinary bacterial titer after 24 hrs; type: functional, Urine; in short: as §1
Escherichia coli [9] = assay: Antimicrobial activity against Escherichia coli 2297257 B-W isolated from patient with pyelonephritis assessed as >3-log reduction in urinary bacterial titer after 16 hrs; type: functional, Urine
Escherichia coli [10] = assay: Antimicrobial activity against Escherichia coli 1889645 B-I isolated from patient with pyelonephritis assessed as >3-log reduction in urinary bacterial titer after 8 hrs; type: functional, Urine; in short: as §2
Escherichia coli [11] = assay: Antimicrobial activity against Escherichia coli 1949826 B-L isolated from patient with pyelonephritis assessed as >3-log reduction in urinary bacterial titer after 16 hrs; type: functional, Urine; in short: as §1
[12] = tested on: Staphylococcus haemolyticus; assay: Antimicrobial activity against Staphylococcus haemolyticus 1949819 B-M isolated from patient with pyelonephritis assessed as >3-log reduction in urinary bacterial titer after 16 hrs; type: functional, Urine
Escherichia coli [13] = assay: Antimicrobial activity against Escherichia coli 1889646 B-F isolated from patient with pyelonephritis assessed as >3-log reduction in urinary bacterial titer after 20 hrs; type: functional, Urine; in short: as §2
Escherichia coli [14] = assay: Antimicrobial activity against Escherichia coli 1780063 B-A isolated from patient with pyelonephritis assessed as >3-log reduction in urinary bacterial titer after 8 hrs; type: functional, Urine
In short: (§3)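 Urine was collected before dosing and on day 3 of i.v. therapy (steady state), in 4-h intervals from infusion start (0–4 to 20–24 h), stored at −80°C and sterile filtered. It was serially diluted twofold (1:0 to 1:131,072) in the patient's drug-free pre-dose urine. Microdilution used an inoculum of 1.0 x 10^6–9.5 x 10^6 CFU/ml, incubated 18 h at 37°C, then subcultured 24 h on blood agar. The endpoint was >99.9% kill, reported as reciprocal titer.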

Escherichia coli [15] = assay: Antimicrobial activity against Escherichia coli 1655646 A-Y isolated from patient with pyelonephritis by Etest; type: functional
Escherichia coli [16] = assay: Antimicrobial activity against Escherichia coli 1821386 B-D isolated from patient with pyelonephritis assessed as >3-log reduction in urinary bacterial titer after 20 hrs; type: functional, Urine; in short: as §2
Pseudomonas aeruginosa [17] = assay: Antimicrobial activity against Pseudomonas aeruginosa 2062713 B-Q isolated from patient with pyelonephritis assessed as >3-log reduction in urinary bacterial titer after 4 hrs; type: functional, Urine
Staphylococcus aureus [18] = assay: Antimicrobial activity against Staphylococcus aureus 2215767-9 B-S isolated from patient with pyelonephritis assessed as >3-log reduction in urinary bacterial titer after 8 hrs; type: functional, Urine
Serratia marcescens [19] = assay: Antimicrobial activity against Serratia marcescens 2297260 B-U isolated from patient with pyelonephritis assessed as >3-log reduction in urinary bacterial titer after 12 hrs; type: functional, Urine
Pseudomonas aeruginosa [20] = assay: Antimicrobial activity against Pseudomonas aeruginosa 1821383 B-E isolated from patient with pyelonephritis assessed as >3-log reduction in urinary bacterial titer after 12 hrs; type: functional, Urine
Enterococcus faecalis [21] = assay: Antimicrobial activity against Enterococcus faecalis 2215767-10 B-S isolated from patient with pyelonephritis by Etest; type: functional
Enterococcus faecalis [22] = assay: Antimicrobial activity against Enterococcus faecalis 2297262-10 B-V isolated from patient with pyelonephritis assessed as >3-log reduction in urinary bacterial titer after 4 hrs; type: functional, Urine; in short: as §3
Serratia marcescens [23] = assay: Antimicrobial activity against Serratia marcescens 2297260 B-U isolated from patient with pyelonephritis assessed as >3-log reduction in urinary bacterial titer after 20 hrs; type: functional, Urine
Pseudomonas aeruginosa [24] = assay: Antimicrobial activity against Pseudomonas aeruginosa 1821383 B-E isolated from patient with pyelonephritis assessed as >3-log reduction in urinary bacterial titer after 8 hrs; type: functional, Urine
Escherichia coli [25] = assay: Antimicrobial activity against Escherichia coli 1889647 B-H isolated from patient with pyelonephritis assessed as >3-log reduction in urinary bacterial titer after 16 hrs; type: functional, Urine; in short: as §2
Escherichia coli [26] = assay: Antimicrobial activity against Escherichia coli 1889647 B-H isolated from patient with pyelonephritis assessed as >3-log reduction in urinary bacterial titer after 24 hrs; type: functional, Urine; in short: as §2
Escherichia coli [27] = assay: Antimicrobial activity against Escherichia coli 1821386 B-D isolated from patient with pyelonephritis assessed as >3-log reduction in urinary bacterial titer after 8 hrs; type: functional, Urine; in short: as §2
Escherichia coli [28] = assay: Antimicrobial activity against Escherichia coli 1821386 B-D isolated from patient with pyelonephritis assessed as >3-log reduction in urinary bacterial titer after 16 hrs; type: functional, Urine; in short: as §2
Enterococcus faecalis [29] = assay: Antimicrobial activity against Enterococcus faecalis 2297262-10 B-V isolated from patient with pyelonephritis assessed as >3-log reduction in urinary bacterial titer after 20 hrs; type: functional, Urine; in short: as §3
Escherichia coli [30] = assay: Antimicrobial activity against Escherichia coli 1780064 A-X isolated from patient with pyelonephritis by Etest; type: functional
Pseudomonas aeruginosa [31] = assay: Antimicrobial activity against Pseudomonas aeruginosa 1821383 B-E isolated from patient with pyelonephritis assessed as >3-log reduction in urinary bacterial titer after 4 hrs; type: functional, Urine
Escherichia coli [32] = assay: Antimicrobial activity against Escherichia coli 2062716 B-R isolated from patient with pyelonephritis assessed as >3-log reduction in urinary bacterial titer after 4 hrs; type: functional, Urine; in short: as §1
[33] = tested on: Staphylococcus epidermidis; assay: Antimicrobial activity against Staphylococcus epidermidis 2297262-9 B-V isolated from patient with pyelonephritis assessed as >3-log reduction in urinary bacterial titer after 20 hrs; type: functional, Urine
Staphylococcus aureus [34] = assay: Antimicrobial activity against Staphylococcus aureus 2215767-9 B-S isolated from patient with pyelonephritis assessed as >3-log reduction in urinary bacterial titer after 12 hrs; type: functional, Urine

**Q.** Which urinary bactericidal titer (Escherichia coli [1]) does the source give for `C[C@@H](O)[C@H]1C(=O)N2C(C(=O)O)=C(S[C@@H]3CN[C@H](CNS(N)(=O)=O)C3)[C@H](C)[C@H]12` [DORIPENEM] here?
**A.** 1024 reciprocal titer

**Q.** And the urinary bactericidal titer (Escherichia coli [2])?
**A.** 32800 reciprocal titer

**Q.** What about the urinary bactericidal titer (Escherichia coli [3]) of the same compound?
**A.** 32800 reciprocal titer

**Q.** What about the urinary bactericidal titer (Escherichia coli [4]) of the same compound?
**A.** 32800 reciprocal titer

**Q.** And the urinary bactericidal titer (Escherichia coli [5])?
**A.** 32800 titer

**Q.** What about the urinary bactericidal titer (Escherichia coli [6]) of the same compound?
**A.** 16400 reciprocal titer

**Q.** What about the urinary bactericidal titer (Escherichia coli [7]) of the same compound?
**A.** 32800 reciprocal titer

**Q.** What about the urinary bactericidal titer (Escherichia coli [8]) of the same compound?
**A.** 16400 reciprocal titer

**Q.** And the urinary bactericidal titer (Escherichia coli [9])?
**A.** 4096 reciprocal titer

**Q.** And the urinary bactericidal titer (Escherichia coli [10])?
**A.** 32800 reciprocal titer

**Q.** What about the urinary bactericidal titer (Escherichia coli [11]) of the same compound?
**A.** 32800

**Q.** And the urinary bactericidal titer [12]?
**A.** 128 reciprocal titer

**Q.** And the urinary bactericidal titer (Escherichia coli [13])?
**A.** 65500

**Q.** And the urinary bactericidal titer (Escherichia coli [14])?
**A.** 1024 reciprocal titer

**Q.** With `C[C@H]1COc2c(N3CCN(C)CC3)c(F)cc3c(=O)c(C(=O)O)cn1c23.C[C@H]1COc2c(N3CCN(C)CC3)c(F)cc3c(=O)c(C(=O)O)cn1c23.O` [LEVOFLOXACIN] as the compound, how does the MIC (Escherichia coli [15]) read?
**A.** 0.047 µg/mL

**Q.** What about the urinary bactericidal titer (Escherichia coli [16]) of the same compound?
**A.** 2048 reciprocal titer

**Q.** And the urinary bactericidal titer (Pseudomonas aeruginosa [17])?
**A.** 8 reciprocal titer

**Q.** What about the urinary bactericidal titer (Staphylococcus aureus [18]) of the same compound?
**A.** 0 reciprocal titer

**Q.** And the urinary bactericidal titer (Serratia marcescens [19])?
**A.** 128 reciprocal titer

**Q.** What about the urinary bactericidal titer (Pseudomonas aeruginosa [20]) of the same compound?
**A.** 128 reciprocal titer

**Q.** And the MIC (Enterococcus faecalis [21])?
**A.** > 32 µg/mL

**Q.** And the Time (Enterococcus faecalis [22])?
**A.** 0 h

**Q.** And the urinary bactericidal titer (Serratia marcescens [23])?
**A.** 32 reciprocal titer

**Q.** What about the urinary bactericidal titer (Pseudomonas aeruginosa [24]) of the same compound?
**A.** 128 reciprocal titer

**Q.** What about the urinary bactericidal titer (Escherichia coli [25]) of the same compound?
**A.** 1024 reciprocal titer

**Q.** What about the urinary bactericidal titer (Escherichia coli [26]) of the same compound?
**A.** 256 reciprocal titer

**Q.** And the urinary bactericidal titer (Escherichia coli [27])?
**A.** 8192 reciprocal titer

**Q.** What about the urinary bactericidal titer (Escherichia coli [28]) of the same compound?
**A.** 4096 reciprocal titer

**Q.** What about the Time (Enterococcus faecalis [29]) of the same compound?
**A.** 0 h

**Q.** And the MIC (Escherichia coli [30])?
**A.** 0.047 µg/mL

**Q.** What about the urinary bactericidal titer (Pseudomonas aeruginosa [31]) of the same compound?
**A.** 32 reciprocal titer

**Q.** And the urinary bactericidal titer (Escherichia coli [32])?
**A.** 1024 reciprocal titer

**Q.** And the urinary bactericidal titer [33]?
**A.** 2 reciprocal titer

**Q.** What about the urinary bactericidal titer (Staphylococcus aureus [34]) of the same compound?
**A.** 1 reciprocal titer
